TLR9-MyD88 inh – blocks human TLR9 binding to MyD88; Q9NR96+Q99836; CHO BLA complementation TLR9-MyD88, CCF4 FRET ratio; inhibition, % at 4.98 µM; 0.21% of 340,000 active;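 active means inhibition above the mean over all tested compounds plus 3 SD, cut at about 21% in these data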;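 further: 0% = DMSO only wells and 100% = clavulanate BLA inhibitor control wells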
NOD2 RIPK2 PPI – blocks binding of human NOD2 to RIPK2 | O43353 | CHO BLA complementation NOD2-RIPK2, CCF4 ratio | inhibition, % at 4.98 µM | 0.38% of 360,000 active | AID 624267; in the data active means inhibition above about 21%;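 further: 0% = vehicle only and 100% = reference blocker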
MC4R antag cAMP – antagonists of human melanocortin 4 receptor (MC4R); P32245; MC4R-expressing cells, MTII-stimulated cAMP, LANCE TR-FRET; inhibition, % at 6.5 µM; 0.48% of 360,000 active; AID 540295;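 active means inhibition above its plate's cutoff, the mean of tested wells on that plate plus 3 SD, cut at about 29% in these data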;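 further: 0% = Melanotan II alone and 100% = Melanotan II plus saturating MCL0020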
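System: U2OS cells stably expressing human melanocortin 4 receptor (MC4R). Reagent: Melanotan II challenge after compound preincubation. Doses: 6.5 µM. Times: 30-min compound, 1-h challenge, 1-h detection, room temperature. Measured by: TR-FRET with Eu-cAMP and labeled anti-cAMP, 671 nm. Replicates: singlicate.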
beta cell repl – inducers of beta-cell replication in MIN6 cells | MIN6 cells proliferation, ATPlite luminescence, 48 h; cells starved in 0.2% serum; 100% = growth in 10% serum | proliferation, % at 10 µM | 0.29% of 330,000 active | AID 2380;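 active means compounds whose signal lies at least 3.5 SD above the mean of all wells on their plate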;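 further: 0% = DMSO-treated cells in low-serum medium and 100% = 10% serum control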
TLR4-MyD88 BLA – inhibitors of human TLR4-MyD88 binding | O00206+Q99836 | HeLa CL3-4 TLR4/MyD88 BLA complementation, FRET ratio | inhibition, % at 8.4 µM | 0.18% of 200,000 active | AID 861; in the data active means inhibition above about 25%;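 further: 0% = vehicle and 100% = reference inhibitor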
Target sequence (O00206 whole entry, looked up): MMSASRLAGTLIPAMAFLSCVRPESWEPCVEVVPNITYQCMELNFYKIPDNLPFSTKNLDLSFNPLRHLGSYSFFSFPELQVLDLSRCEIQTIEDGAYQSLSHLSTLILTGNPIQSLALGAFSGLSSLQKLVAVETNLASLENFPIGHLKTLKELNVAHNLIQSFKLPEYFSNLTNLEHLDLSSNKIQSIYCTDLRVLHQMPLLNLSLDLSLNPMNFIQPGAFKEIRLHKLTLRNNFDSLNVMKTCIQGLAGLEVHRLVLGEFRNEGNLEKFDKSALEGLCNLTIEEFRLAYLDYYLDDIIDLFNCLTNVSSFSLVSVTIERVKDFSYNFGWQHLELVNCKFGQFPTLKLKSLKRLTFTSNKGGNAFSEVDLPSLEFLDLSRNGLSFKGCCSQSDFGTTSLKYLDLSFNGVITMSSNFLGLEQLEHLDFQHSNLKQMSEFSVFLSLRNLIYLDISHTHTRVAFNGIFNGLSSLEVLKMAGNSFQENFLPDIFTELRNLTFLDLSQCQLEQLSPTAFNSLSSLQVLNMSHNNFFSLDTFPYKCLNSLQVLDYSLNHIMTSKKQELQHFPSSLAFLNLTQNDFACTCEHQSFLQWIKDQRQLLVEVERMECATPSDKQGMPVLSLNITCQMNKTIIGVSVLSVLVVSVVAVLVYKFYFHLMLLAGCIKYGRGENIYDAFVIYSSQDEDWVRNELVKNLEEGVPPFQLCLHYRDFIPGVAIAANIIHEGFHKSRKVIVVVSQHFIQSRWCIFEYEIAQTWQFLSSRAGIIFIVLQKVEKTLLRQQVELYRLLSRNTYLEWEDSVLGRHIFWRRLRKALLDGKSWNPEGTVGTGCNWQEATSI
Target sequence (Q99836 whole entry, looked up): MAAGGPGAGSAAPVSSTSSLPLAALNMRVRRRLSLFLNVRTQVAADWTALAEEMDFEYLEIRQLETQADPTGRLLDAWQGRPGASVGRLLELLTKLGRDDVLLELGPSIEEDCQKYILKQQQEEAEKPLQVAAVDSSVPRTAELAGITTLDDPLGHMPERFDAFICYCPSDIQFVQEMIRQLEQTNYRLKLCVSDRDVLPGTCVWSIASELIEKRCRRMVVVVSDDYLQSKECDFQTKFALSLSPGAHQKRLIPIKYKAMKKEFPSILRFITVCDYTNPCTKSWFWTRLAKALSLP
MC4R barr agon – human MC4R agonism via beta-arrestin; U2OS MC4R beta-arrestin complementation, luminescence; percent of melanotan II response, DMSO zero; activation, % at 8.9 µM; P32245; 0.98% of 360,000 active;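 active means activation above a per-plate cutoff, the mean activation of sample wells on that plate plus 3 SD, cut at about 8% in these data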
MC4R barr conf – human MC4R beta-arrestin agonism confirmation | shares compounds with MC4R barr agon | U2OS MC4R beta-arrestin recruitment, luminescence; scaled DMSO 0%, Melanotan II 100% | activation, % at 8.9 µM | 31% of 2,400 active | AID 602192;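 active means mean activation across replicates above the hit cutoff set in the earlier primary screen, cut at about 8% in these data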
MOR-DOR barr ag – counter-screen for MC4R agonists: agonists of mu-delta opioid heterodimer; shares compounds with MC4R barr agon; U2OS PathHunter beta-arrestin, beta-gal luminescence; percent of deltorphin B response, DMSO zero; activation, % at 9.2 µM; 5.8% of 2,400 active;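 active means mean activation across replicates exceeds the hit threshold derived in the earlier primary screen, cut at about 18% in these data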;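 further: 100% = deltorphin B at 0.9 µM final and 0% = DMSO alone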
* marks the source's active call; other numbers are inactive results; . = no result given. This is a sample that favours compounds with a hit; in the whole collection about 2.1% have one here.

SMILES | TLR9-MyD88 inh | NOD2 RIPK2 PPI | MC4R antag cAMP | beta cell repl | TLR4-MyD88 BLA | MC4R barr agon | MC4R barr conf | MOR-DOR barr ag
CCOC(=O)Oc1c(OC)cc(C(=O)O[C@@H]2C[C@@H]3CN4CCc5c([nH]c6cc(OC)ccc56)[C@H]4C[C@@H]3[C@H](C(=O)OC)[C@H]2OC)cc1OC | -6 | -2 | -1 | -8 | . | 1 | . | .
N#C/C(=C\C=C\c1ccccc1)C(=O)NCc1cccnc1 | -4 | -2 | -3 | -2 | 2 | 2 | . | .
CN(Cc1ccccc1)C(=S)NC(=O)c1ccc(-c2ccccc2)cc1 | 0 | -7 | -4 | 0 | -4 | 28* | -5 | 2
Cc1ccsc1/C=N/n1c(-c2cc(-c3ccccc3)n[nH]2)n[nH]c1=S | 3 | 11 | 12 | -4 | . | 12* | -3 | 4
O=C(O)CCN1C(=O)/C(=C/c2cn(-c3ccccc3)nc2-c2cccs2)SC1=S | 1 | -3 | 9 | -2 | 9 | 27* | 1 | 2
COc1cccc(CNS(=O)(=O)/C=C/c2ccc3c(c2)OCO3)c1 | -7 | 0 | 5 | -1 | -3 | 1 | . | .
CCN(C(=O)COC(=O)c1cc(=O)c2ccccc2o1)c1c(N)n(Cc2ccccc2)c(=O)[nH]c1=O | -1 | -8 | -1 | -2 | . | 3 | . | .
COC(=O)c1cc(Nc2cc(C)c3c(O)cccc3n2)cc(C(=O)OC)c1 | -11 | 4 | 12 | -2 | . | 12* | 7 | 8
O=C(CCCc1ccccc1)NCCS(=O)(=O)N1CCN(c2ccccc2F)CC1 | 1 | 2 | 14 | 0 | . | -3 | . | .
CCOC(=O)c1c(C)[nH]c(C)c1C(=O)CSc1nnc(-c2ccc(OC(F)F)cc2)o1 | 8 | -14 | 2 | 1 | -4 | 29* | 6 | 9
O=C(NC(=S)Nc1ccc(NC(=O)c2cccs2)cc1)c1cc2ccccc2o1 | 8 | -8 | -4 | 0 | 4 | 26* | 9.6* | 10
COc1ccccc1NC(=O)c1ccc(-c2ccc(Br)cc2)o1 | -7 | -9 | 1 | -2 | -12 | 0 | . | .
CCOC(=O)C(=CNc1ccc2c(c1)nnn2-c1ccc(Cl)cc1)C(=O)OCC | -12 | -9 | 11 | -3 | -13 | 22* | 23* | 4
Cc1c(-c2ccc(F)cc2)nc(N)c(C#N)c1-c1ccco1 | -2 | 15 | 3 | -1 | -8 | 15* | 3 | 7
c1ccc(-c2csc3ncnc(NCc4ccccn4)c23)cc1 | -5 | 5 | -14 | -1 | . | 11* | 4 | 3
S=c1[nH]nc(-c2cc(-c3ccccc3)n[nH]2)n1/N=C/c1ccc(Br)s1 | 6 | -1 | 6 | -6 | . | 33* | 2 | 2
COC(=O)c1sc(NC(=O)c2cccc([N+](=O)[O-])c2)c(C(N)=O)c1C | -2 | -1 | 4 | -2 | -5 | -1 | . | .
COc1cccc(NC(=O)CN2C(=O)NC(C)(c3ccc(C)cc3)C2=O)c1 (configuration not stated) | -3 | -5 | 5 | 0 | . | -2 | . | .
Cc1cccc(C)c1NC(=O)C(c1ccccc1)N(C)CCc1ccccc1 (configuration not stated) | . | -9 | . | . | . | . | . | .
O=C(O)CCCCCN1C(=O)/C(=C\c2cn(-c3ccccc3)nc2-c2cccs2)SC1=S | 2 | -7 | 16 | -6 | . | 26* | 10.0* | 3
Cc1ccccc1/C=N/n1c(-c2cc(-c3ccccc3)n[nH]2)n[nH]c1=S | 1 | -4 | 23 | -6 | . | 13* | 4 | 5
Oc1cccc(C(=S)N2CCC(Cc3ccccc3)CC2)c1 | -1 | -1 | 0 | 0 | . | 10* | 6 | 11
CCOC(=O)c1sc2nc(NC(=O)C(C)(C)C)sc2c1C | 7 | -4 | 16 | -5 | -5 | 10.0* | 0 | 8
COc1cccc(-c2c(-c3ccccc3OC)ncn2Cc2cccc(-c3ccccc3)c2)c1 | . | 0 | . | . | . | . | . | .
Cc1cccc2c(N=Nc3ccccc3)c(O)[nH]c12 | 8 | 4 | -3 | -3 | . | 15* | 1 | 2
SMILES | TLR9-MyD88 inh | NOD2 RIPK2 PPI | MC4R antag cAMP | beta cell repl | TLR4-MyD88 BLA | MC4R barr agon | MC4R barr conf | MOR-DOR barr ag
Cc1cccc(OCc2nnc(SCC(=O)Nc3ncc(C)s3)o2)c1 | 4 | 12 | -4 | 0 | 14 | -1 | . | .
CC(=O)OCn1ncc(N2CCOCC2)c(Br)c1=O | -12 | 8 | 17 | 0 | . | -1 | . | .
Cc1ccc(S(=O)(=O)Nc2ccccc2C(=O)Nc2nc(-c3ccc(F)cc3)cs2)cc1 | 9 | 1 | 17 | 0 | 12 | 0 | . | .
CCOC(=O)C1CCCN(S(=O)(=O)CCNC(=O)c2ccc3c(c2)OCO3)C1 (configuration not stated) | 2 | -9 | 1 | 0 | . | -1 | . | .
CCc1nc(Nc2cc(OC)ccc2OC)c2oc3ccccc3c2n1 | 0 | -1 | 3 | -2 | . | 10* | 1 | 3
O=C(Nc1nc(-c2ccc(F)c(F)c2)cs1)Nc1ccc(F)cc1F | 7 | -2 | -1 | -6 | . | 10* | 7 | 4
COc1cc(C(=O)OCC(=O)Nc2cc(C)on2)ccc1OCc1ccccc1Cl | -5 | -4 | 16 | -3 | 12 | 18* | 3 | 2
COc1cc(NC(=O)c2ccc(-c3ccc(Br)cc3)o2)ccc1NC(=O)C(C)C | -3 | -16 | 2 | -2 | -15 | 15* | 6 | 4
CCn1c(CCNC(=O)c2ccc(Cl)c(Cl)c2)nnc1SCCOc1ccc(OC)cc1 | -1 | -5 | 12 | -2 | 5 | 11* | 4 | 6
O=C(Nc1ccc(Cl)cn1)c1cc2c(s1)-c1ccccc1OC2 | -6 | -7 | 7 | -2 | . | 9.8* | 8.3* | 3
Cc1sc2ncnc(Nc3ccc(O)cc3)c2c1C | -3 | -5 | -12 | -4 | . | -3 | . | .
COc1cccc(C(=O)NNS(=O)(=O)c2ccc(C)cc2)c1 | -15 | 0 | 19 | -3 | . | -1 | . | .
CCCn1c(SCC(=O)c2ccc3c(c2)NC(=O)CO3)nc2ccccc21 | 10 | -8 | 4 | -4 | -12 | 2 | . | .
Cc1ccc(C(=O)NC(=S)Nc2ccc(NC(=O)c3cccs3)cc2)cc1[N+](=O)[O-] | 7 | 10 | 4 | 0 | 1 | 29* | 5 | 8
CCOC(=O)c1ccc(Cl)c(NC(=O)c2ccc(-c3ccccc3)cc2)c1 | -2 | 4 | -19 | -3 | 2 | 13* | 4 | 16
CCOc1ccc(NC(=NCc2ccc3c(c2)OCO3)SC2CC(=O)N(c3ccccc3)C2=O)cc1 (configuration not stated) | 2 | 3 | 1 | -2 | 6 | 18* | 7 | 7

Assay outcomes from PubChem.
